Test results taken from paper PMC7932937 (Clinical Pharmacokinetics, 2020).
Read-outs that look alike come from different tables or passages of the source.

Experiments:
[1] = literature values ref 12, 26, 27; cited from earlier work
[2] = Population pharmacokinetic model; format: in vivo, people living with HIV
Method in brief: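 Adults with HIV on rosuvastatin 5–20 mg daily. Plasma came from a rich-sampling study and from sparse samples at cohort visits, 0.2–38.5 h post-dose, and was assayed by UHPLC-MS/MS. Models tested one or two compartments with first-order, zero-order or mixed absorption. Absorption parameters were fixed from the rich data. Between-subject variability was log-normal; residual error additive on the log scale. Covariate thresholds: ΔOFV 3.84 forward, 7.88 backward.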

[3] = cited from earlier work
[4] = tested on: baseline non-HDL-cholesterol; test: Covariate analysis on baseline non-HDL-cholesterol in the PK/PD model; format: in vivo, people living with HIV; conditions: coadministration, final PK/PD model covariate
Method in brief: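 Indirect-response model linked to the final population PK model (plasma rosuvastatin by UHPLC-MS/MS; daily doses 5–20 mg). Drug inhibits kin, with kout = kin/baseline. Covariates (ARV regimen, comedications, diabetes, weight, AST, ALT, age) were tested on baseline only, by stepwise forward inclusion and backward deletion. Continuous covariates were median-centred (linear or allometric), categorical ones coded 0/1. Cholesterol was measured enzymatically (cholesterol oxidase).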

[5] = estimated from full PK profiles (rich sampling), without variability
[6] = coadministered with cobicistat-boosted darunavir ref 20
[7] = coadministered with ritonavir-boosted atazanavir ref 19
[8] = coadministered with ritonavir-boosted darunavir ref 9
[9] = coadministered with ritonavir-boosted lopinavir ref 30

Structure (SMILES) | volume of distributions [1] | Cl decrease with boosted PIs that the study was powered to rule out ([2]; coadministered boosted PIs, univariate analysis) | absorption rate constant [2, 5] | duration of zero-order absorption [2, 5] | increase in rosuvastatin Vc ([2]; in women, univariate testing, not significant in multivariate analysis) | increase in rosuvastatin AUC0–24 [3, 6] | increase in rosuvastatin Cmax [3, 6] | increase in rosuvastatin AUC0–24 [3, 7] | increase in rosuvastatin Cmax [3, 7] | increase in rosuvastatin AUC0–24 [3, 8] | increase in rosuvastatin Cmax [3, 8] | increase in rosuvastatin AUC0–24 [3, 9] | increase in rosuvastatin Cmax [3, 9] | decrease in the baseline non-HDL-cholesterol value [4]
CC(C)c1nc(N(C)S(C)(=O)=O)nc(-c2ccc(F)cc2)c1/C=C/[C@@H](O)C[C@@H](O)CC(=O)O [rosuvastatin] | 1255 to 4870 L | ≤ 22% | 0.306 h⁻¹ | 0.461 h | three-fold | 93% | 277% | 213% | 600% | 48% | 143% | 110% | 370% | 
Cc1cc(C#N)cc(C)c1Oc1nc(Nc2ccc(C#N)cc2)nc(N)c1Br [etravirine] |  |  |  |  |  |  |  |  |  |  |  |  |  | 14%
